Measured values taken from article PMC12518644 (Scientific Reports, 2025).

Test system: MDA-MB-231 BC cell line
Test: MTT cytotoxicity assay on MDA-MB-231 breast cancer cells
Format: cell-based
Details: Homo sapiens, MDA-MB-231, 48 h, read-out: IC50 Values, MDA-MB-231, MTT, 48 h
Summary of the method: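 Cells grown in DMEM with 10% FBS and 1% antibiotics (100 U/ml penicillin), seeded at 1.0 × 10^4 cells/well, and incubated 24 h at 37 °C under 5% CO2. Medium then replaced with test compound at 6.5, 12.5, 25 or 50 µM for 48 h. MTT (5 mg/mL solution) added for 4 h, formazan dissolved in DMSO, and absorbance read at 570 nm. IC50 derived from dose-response.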

Cc1ccc(S(=O)(=O)n2cc(/C=N/NC(=O)c3cccc4ccccc34)c3ccccc32)cc1 [Compound 5p, (E )-N’ -[(1-Tosyl-1 H -indol-3-yl)methylene]−1-naphthohydrazide]
IC50: 18.1 ± 0.2 µM
